Experimental data: ChEMBL document CHEMBL4699650, “SAR Investigation and Discovery of Water-Soluble 1-Methyl-1,4-dihydroindeno[1,2-c]pyrazoles as Potent Tubulin Polymerization Inhibitors” (J Med Chem, 2020)

What was measured:
[1] = Inhibition of porcine brain tubulin polymerization measured every 60 sec for 60 mins in presence of GTP by fluorescence assay; parameters: species or system Sus scrofa
Method in brief: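 Fluorescence kit assay using 2 mg/mL porcine brain tubulin with 2 mM MgCl₂, 0.5 mM EGTA, 1 mM GTP and 15% glycerol. Compound at various concentrations preincubated 1 min at 37 °C before adding the tubulin mix. Read at ex 355/em 460 nm every 60 s for 60 min. IC50 is the concentration giving 50% inhibition at 60 min; mean ± SD of ≥3 independent experiments.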

HepG2 [2] = assay: Antiproliferation activity against human HepG2 cells assessed as cell growth inhibition measured after 72 hrs by MTT assay; format: functional
Method in brief: (§1)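 Cells grown in RPMI-1640 with 10% FBS at 37 °C, 5% CO2, seeded at 4−7 × 10³ cells/well and left to adhere overnight. Exposed to a range of concentrations for 72 h, then MTT (2.5 mg/mL stock) added for 4 h. Formazan dissolved in DMSO and absorbance read at 570 nm. GI50 taken as the concentration giving 50% growth inhibition, reported as mean ± SD of at least three independent experiments.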

HCT-116 = assay: Antiproliferation activity against human HCT116 cells assessed as cell growth inhibition measured after 72 hrs by MTT assay; format: functional; method in brief: as §1
A549 = assay: Antiproliferation activity against human A549 cells assessed as cell growth inhibition measured after 72 hrs by MTT assay; format: functional; method in brief: as §1
[3] = Antiproliferation activity against human A549/Taxol cells assessed as cell growth inhibition measured after 72 hrs by MTT assay; format: functional; method in brief: as §1
[4] = Resistance index, ratio of GI50 for antiproliferation activity against human A549/Taxol cells to GI50 for antiproliferation activity against human A549 cells assessed as cell growth inhibition measured after 72 hrs by MTT assay
[5] = Cytotoxicity against human L02 cells assessed as assessed as cell growth inhibition measured after 72 hrs by MTT assay; format: cell-based
Method in brief: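 LO2 normal liver cells cultured in RPMI-1640/10% FBS at 37 °C, 5% CO2 and seeded at 4−7 × 10³ cells/well. Graded concentrations applied for 72 h, then MTT readout at 570 nm. GI50 is the concentration giving 50% growth inhibition, mean ± SD of at least three independent experiments.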

[6] = Selectivity index, ratio of GI50 for cytotoxicity against human L02 cells to GI50 for antiproliferation activity against human HepG2 cells assessed as cell growth inhibition measured after 72 hrs by MTT assay; format: toxicity, cell-based; details: L02 cells and HepG2 cells, read-out: RatioGI50
Method in brief: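 MTT assay: cells seeded 4–7 × 10³/well, adhered overnight, exposed to a concentration series for 72 h. MTT (2.5 mg/mL stock) added for 4 h, crystals dissolved in DMSO, absorbance read at 570 nm. GI50 is mean ± SD of ≥3 independent experiments. Selectivity = GI50 on normal LO2 / GI50 on HepG2. Resistance fold = GI50 on resistant cells / GI50 on sensitive cells.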

HepG2 [7] = assay: Inhibition of cell migration in human HepG2 cells at 10 nM measured after 24 hrs by inverted light microscopy method based wound healing assay relative to control; format: functional
Method in brief: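 Confluent HepG2 monolayer (seeded 3 × 10⁵ cells/well) scratched with a pipette tip and washed with PBS. Incubated in serum-free DMEM with compound at 2.5, 5 or 10 nM for 24 h; CA-4 run in parallel, DMSO as vehicle. Wound imaged at 0 and 24 h by inverted microscope and compared with control.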

| Compound | IC50 [1] | GI50 (HepG2 [2]) | GI50 (HCT-116) | GI50 (A549) | GI50 [3] | RatioGI50 [4] | GI50 at 72 h [5] | selectivity ratio at 72 h [6] | inhibition at 0.01 µM (HepG2 [7]) |
| --- | --- | --- | --- | --- | --- | --- | --- | --- | --- |
| CCOc1cccc(Nc2nn(C)c3c2Cc2cc(OCC)c(OCC(=O)O)cc2-3)c1 | > 20000 nM | 1640 nM | 1270 nM | 8660 nM | – | – | – | – | – |
| CCOc1cc2c(cc1OCCCN)-c1c(c(Nc3cccc(C(=O)CC)c3)nn1C)C2 | 3100 nM | 2.1 nM | 4 nM | 7.6 nM | – | – | – | – | – |
| CCOc1cc2c(cc1OCCCN)-c1c(c(Nc3cccc(C#N)c3)nn1C)C2 | 5700 nM | 3.8 nM | 6.4 nM | 20.8 nM | – | – | – | – | – |
| CCCOc1cc2c(cc1OCC(N)=O)-c1c(c(Nc3cccc(OCC)c3)nn1C)C2 | 11000 nM | 55.6 nM | 230 nM | 426 nM | – | – | – | – | – |
| CC(=O)O[C@H]1C(=O)[C@@]2(C)[C@H]([C@H](OC(=O)c3ccccc3)[C@]3(O)C[C@H](OC(=O)[C@H](O)[C@@H](NC(=O)c4ccccc4)c4ccccc4)C(C)=C1C3(C)C)[C@]1(OC(C)=O)CO[C@@H]1C[C@@H]2O [PACLITAXEL] | – | – | – | – | 935 nM | 246 | 30.8 nM | 12 | – |
| CCCOc1cc2c(cc1OCC)Cc1c(Nc3cccc(OCC)c3)nn(C)c1-2 | 14600 nM | 397 nM | 129 nM | 512 nM | – | – | – | – | – |
| CCOc1cc2c(cc1OCC(N)=O)-c1c(c(Nc3cccc(C(=O)OC(C)C)c3)nn1C)C2 | 8000 nM | 25.3 nM | 36.4 nM | 121 nM | – | – | – | – | – |
| CCOc1cc2c(cc1OCCCO)-c1c(c(Nc3cccc(C(=O)OC(C)C)c3)nn1C)C2 | 7700 nM | 36.7 nM | 103 nM | 164 nM | – | – | – | – | – |
| CCOc1cc2c(cc1OCCCO)-c1c(c(Nc3cccc(C(=O)CC)c3)nn1C)C2 | 5300 nM | 13.6 nM | 24.5 nM | 38.2 nM | – | – | – | – | – |
| COc1ccc(/C=C\c2cc(OC)c(OC)c(OC)c2)cc1O [COMBRETASTATIN A4] | 2300 nM | 6.1 nM | 2.4 nM | 4.8 nM | 20.4 nM | 4 | 333 nM | 55 | 47% |
| CCOc1cccc(Nc2nn(C)c3c2Cc2cc(OC)c(OCC(N)=O)cc2-3)c1 | 13400 nM | 15 nM | 26.5 nM | 19.6 nM | – | – | – | – | – |
| CCOc1cc2c(cc1OCC(=O)NC)-c1c(c(Nc3cccc(C(=O)OC)c3)nn1C)C2 | 6300 nM | 10.2 nM | 37.1 nM | 78.1 nM | – | – | – | – | – |
| CCOC(=O)c1cccc(Nc2nn(C)c3c2Cc2cc(OCC)c(OCCCO)cc2-3)c1 | 3500 nM | 3.3 nM | 7.7 nM | 5.3 nM | – | – | – | – | – |
| CCNc1cccc(Nc2nn(C)c3c2Cc2cc(OCC)c(OCC(N)=O)cc2-3)c1 | 10800 nM | 107 nM | 432 nM | 356 nM | – | – | – | – | – |
| CCOc1cc2c(cc1OCC(N)=O)-c1c(c(Nc3cccc(C(=O)OC)c3)nn1C)C2 | 4500 nM | 4.3 nM | 9.7 nM | 3 nM | – | – | – | – | – |
| CCOc1cc2c(cc1OCC(N)=O)-c1c(c(Nc3cccc(C(=O)CC)c3)nn1C)C2 | 4100 nM | 9.2 nM | 27 nM | 21.4 nM | – | – | – | – | – |
| CCOc1cccc(Nc2nn(C)c3c2Cc2cc(OCc4ccc(OC)cc4)c(OCC(N)=O)cc2-3)c1 | > 20000 nM | 3070 nM | 16600 nM | 3080 nM | – | – | – | – | – |

| Compound | IC50 [1] | GI50 (HepG2 [2]) | GI50 (HCT-116) | GI50 (A549) | GI50 [3] | RatioGI50 [4] | GI50 at 72 h [5] | selectivity ratio at 72 h [6] | inhibition at 0.01 µM (HepG2 [7]) |
| --- | --- | --- | --- | --- | --- | --- | --- | --- | --- |
| CCOc1cc2c(cc1OCC(=O)NC)-c1c(c(Nc3cccc(C#N)c3)nn1C)C2 | > 20000 nM | 97.3 nM | 819 nM | 2040 nM | – | – | – | – | – |
| CCCOc1cc2c(cc1OCC(N)=O)Cc1c(Nc3cccc(OCC)c3)nn(C)c1-2 | > 20000 nM | 1960 nM | 1140 nM | 25400 nM | – | – | – | – | – |
| CCOc1cc2c(cc1OCCCO)-c1c(c(Nc3cccc(C#N)c3)nn1C)C2 | 9100 nM | 42.9 nM | 151 nM | 176 nM | – | – | – | – | – |
| CCOc1cc2c(cc1OCCCO)-c1c(c(Nc3cccc(C(=O)O)c3)nn1C)C2 | > 20000 nM | > 20000 nM | 5380 nM | 18300 nM | – | – | – | – | – |
| CCCCOc1cc2c(cc1OCC(N)=O)-c1c(c(Nc3cccc(OCC)c3)nn1C)C2 | > 20000 nM | 2760 nM | 4770 nM | 19900 nM | – | – | – | – | – |
| CCOc1cc2c(cc1OCC(N)=O)-c1c(c(Nc3cccc(C(=O)NC)c3)nn1C)C2 | > 20000 nM | 642 nM | 2100 nM | 13100 nM | – | – | – | – | – |
| CCOc1cccc(Nc2nn(C)c3c2Cc2cc(O)c(OCC(N)=O)cc2-3)c1 | > 20000 nM | 5330 nM | 4660 nM | 15200 nM | – | – | – | – | – |
| CCOc1cccc(Nc2nn(C)c3c2Cc2cc(OCC)c(OCC(N)=O)cc2-3)n1 | 4100 nM | 17.1 nM | 19 nM | 62.5 nM | – | – | – | – | – |
| CCOc1cccc(Nc2nn(C)c3c2Cc2cc(OCC)c(OCCCO)cc2-3)c1 | 5800 nM | 15.7 nM | 10.4 nM | 94.4 nM | – | – | – | – | – |
| CCOC(=O)c1cccc(Nc2nn(C)c3c2Cc2cc(OCC)c(OCC(N)=O)cc2-3)c1 | 3900 nM | 3.4 nM | 4.5 nM | 12 nM | – | – | – | – | – |
| CCOc1cc2c(cc1OCCCO)-c1c(c(Nc3cccc(C(=O)OC)c3)nn1C)C2 | 5900 nM | 7.1 nM | 12.3 nM | 8.1 nM | – | – | – | – | – |
| CCOc1cccc(Nc2nn(C)c3c2Cc2cc(OCC)c(OCCCNC(C)=O)cc2-3)c1 | > 20000 nM | 364 nM | 197 nM | 935 nM | – | – | – | – | – |
| CCOc1ccc(Nc2nn(C)c3c2Cc2cc(OCC)c(OCC(N)=O)cc2-3)cc1 | > 20000 nM | 1910 nM | 4310 nM | 15000 nM | – | – | – | – | – |
| CCOc1cc2c(cc1OCC(N)=O)-c1c(c(Nc3cccc(C#N)c3)nn1C)C2 | 9900 nM | 66.9 nM | 361 nM | 166 nM | – | – | – | – | – |
| CCOc1cc2c(cc1OCCCO)-c1c(c(Nc3cccc(C(=O)NC)c3)nn1C)C2 | > 20000 nM | 2350 nM | 1480 nM | 1340 nM | – | – | – | – | – |
| CCOc1cccc(Nc2nn(C)c3c2Cc2cc(OCC)c(OCCCO)cc2-3)n1 | 5000 nM | 15.5 nM | 27.1 nM | 72 nM | – | – | – | – | – |
